Data set [1] has as its system Liver microsome. Kind of data set: Clearance in human liver microsomes. Format: ADME. In short, it runs like this:
(§1)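 Compound incubated with liver microsomes; in vitro metabolic clearance expressed as (mL/min)/g liver.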

Data set [2] in a line: Ratio of drug uptake from blood to plasma in human. Format: ADME. In short, it runs like this: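 In vitro partitioning of the compound into the cellular fraction of rat, dog and human blood, reported as the blood:plasma ratio.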
Data set [3] concerns Cavia porcellus. Kind of data set: Bronchodilatory activity in guinea pig assessed as inhibition of histamine-induced bronchoconstriction administered via nebulization 2 mins prior to histamine challenge. Format: functional. In short, it runs like this:
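Conscious guinea pigs, n = 24 per group, given test agonist as a nebulized solution in dimethylacetamide–saline vehicle (2 min nebulization) before histamine (10 mM, nebulized 1.3 min) in a whole-body plethysmograph. PenH recorded for 15 min as index of airway obstruction. Dose expressed as nebulizer concentration; duration taken as time to 50% recovery.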

The target in data set [4] is T1, Cytochrome P450 1A2 (Homo sapiens, UniProt P05177).
T1 sequence (P05177 whole entry): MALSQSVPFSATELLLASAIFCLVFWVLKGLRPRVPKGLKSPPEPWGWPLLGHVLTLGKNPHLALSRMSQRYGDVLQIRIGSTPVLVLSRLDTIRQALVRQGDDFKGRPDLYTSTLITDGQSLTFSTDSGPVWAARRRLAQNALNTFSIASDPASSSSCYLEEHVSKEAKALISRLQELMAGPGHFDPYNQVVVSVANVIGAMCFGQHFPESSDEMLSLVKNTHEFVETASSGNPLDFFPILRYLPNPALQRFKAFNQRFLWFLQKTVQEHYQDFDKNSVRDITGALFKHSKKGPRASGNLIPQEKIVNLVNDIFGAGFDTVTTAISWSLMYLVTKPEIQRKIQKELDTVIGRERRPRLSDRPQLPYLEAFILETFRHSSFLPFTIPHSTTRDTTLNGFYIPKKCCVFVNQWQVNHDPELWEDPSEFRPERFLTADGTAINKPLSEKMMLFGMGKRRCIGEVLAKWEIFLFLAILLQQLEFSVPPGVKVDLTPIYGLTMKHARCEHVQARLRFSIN
Kind of data set: Inhibition of human CYP1A2 expressed in Escherichia coli. Format: ADME. In short, it runs like this:
(§2)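 Human CYP isoforms expressed in E. coli; IC50 from n = 3. Probe substrates diethoxyfluorescein and 7-benzyloxyquinoline are stated for CYP3A4.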

Data set [5] can be described thus: Oral bioavailability in Han Wistar rat at 2 mg/kg up to 7 hrs by LC-MS/MS analysis. Format: ADME, organism-based. Particulars: in vivo; call rule not given here.
Data set [6] has as its target Cytochrome P450 3A4 (Homo sapiens, UniProt P08684). Description: Inhibition of human CYP3A4 expressed in Escherichia coli using 7-benzyloxyquinoline as substrate. Format: ADME. An outline of the steps: as §2
Data set [7] is described as follows: Volume of distribution at steady state in beagle dog at 0.05 mg/kg, iv up to 8 hrs by LC-MS/MS analysis. Format: ADME, organism-based, Canis lupus familiaris. Set-up: dose 0.05 mg/kg, route intravenous. As to conditions: in vivo, read-out: Vdss. An outline of the steps:
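Beagle dogs dosed 0.05 mg/kg intravenously; plasma collected at various time points up to 8 h postdose.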

Data set [8] has as its system Liver microsome. Description: Clearance in dog liver microsomes. Format: ADME, Canis lupus familiaris. An outline of the steps:
as §1
A general note: Microsomes from liver hold many membrane-bound enzymes, among them those of drug oxidation.

Data set [9] has as its system Hepatocyte. Description: Drug metabolism in human hepatocytes assessed as metabolite M12 formation at 12.5 uM after 2 hrs by LC-MS/MS analysis. Format: ADME, cell-based. In short, it runs like this:
(§3)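 Human hepatocytes incubated with substrate at 12.5 μM for 2 h. Products characterized by LC–MS/MS on a C18 column, 5–95% acetonitrile gradient in water with 0.1% formic acid over 8 min. Metabolites numbered by elution order. Abundance is semiquantitative from peak heights (low/medium/high), assuming equal analyte response.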

The nature of data set [10]: Oral absorption in Han Wistar rat at 2 mg/kg up to 7 hrs by LC-MS/MS analysis. In kind it is ADME, organism-based. Set-up: dose 2 mg/kg. Particulars: in vivo, read-out: Fa. An outline of the steps:
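Rat oral absorption from hepatic portal vein plasma, corrected for systemic circulation levels, after β-glucuronidase treatment of samples (deconjugated HPV model). Expressed as h·ng/mL.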

The test system of data set [11] is Cavia porcellus. Description: Bronchodilatory activity in guinea pig assessed as inhibition of histamine-induced bronchoconstriction administered via nebulization 2 mins prior to histamine challenge relative to salmeterol acetate. In kind it is functional. In short, it runs like this:
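Conscious guinea pigs (n = 24 per group) in a whole-body plethysmograph; agonist given by 2 min nebulization before challenge with nebulized histamine (10 mM, 1.3 min). Enhanced pause (PenH) was recorded for 15 min as the index of airway obstruction. Potency was expressed as EC90 by nebulizer concentration and compared with salmeterol acetate.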

For data set [12], the target named is Cytochrome P450 2C9 (Homo sapiens, UniProt P11712). Kind of data set: Inhibition of human CYP2C9 expressed in Escherichia coli. Format: ADME. An outline of the steps: as §2
The test system of data set [13] is Hepatocyte. Description: Drug metabolism in human hepatocytes assessed as metabolite M7 formation at 12.5 uM after 2 hrs by LC-MS/MS analysis. Format: ADME, cell-based. An outline of the steps: as §3
The nature of data set [14]: Plasma protein binding in guinea pig. In kind it is ADME, cell-free, Cavia porcellus. Particulars: read-out: PPB (converted).

Structures are written as SMILES.

Chain of Cytochrome P450 2C9 (P11712 whole entry): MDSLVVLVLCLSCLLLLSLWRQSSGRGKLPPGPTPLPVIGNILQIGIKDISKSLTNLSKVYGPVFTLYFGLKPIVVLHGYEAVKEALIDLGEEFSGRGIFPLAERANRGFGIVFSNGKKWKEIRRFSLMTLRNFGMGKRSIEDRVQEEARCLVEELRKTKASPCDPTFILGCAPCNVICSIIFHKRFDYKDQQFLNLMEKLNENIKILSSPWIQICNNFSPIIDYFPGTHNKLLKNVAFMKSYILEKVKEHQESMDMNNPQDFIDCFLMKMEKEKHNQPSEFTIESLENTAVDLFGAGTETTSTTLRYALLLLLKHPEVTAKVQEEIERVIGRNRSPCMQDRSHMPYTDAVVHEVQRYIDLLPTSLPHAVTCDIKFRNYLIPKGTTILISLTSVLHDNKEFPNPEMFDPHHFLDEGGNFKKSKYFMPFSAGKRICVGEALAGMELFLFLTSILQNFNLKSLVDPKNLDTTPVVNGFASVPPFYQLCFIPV
Chain of Cytochrome P450 3A4 (P08684 whole entry): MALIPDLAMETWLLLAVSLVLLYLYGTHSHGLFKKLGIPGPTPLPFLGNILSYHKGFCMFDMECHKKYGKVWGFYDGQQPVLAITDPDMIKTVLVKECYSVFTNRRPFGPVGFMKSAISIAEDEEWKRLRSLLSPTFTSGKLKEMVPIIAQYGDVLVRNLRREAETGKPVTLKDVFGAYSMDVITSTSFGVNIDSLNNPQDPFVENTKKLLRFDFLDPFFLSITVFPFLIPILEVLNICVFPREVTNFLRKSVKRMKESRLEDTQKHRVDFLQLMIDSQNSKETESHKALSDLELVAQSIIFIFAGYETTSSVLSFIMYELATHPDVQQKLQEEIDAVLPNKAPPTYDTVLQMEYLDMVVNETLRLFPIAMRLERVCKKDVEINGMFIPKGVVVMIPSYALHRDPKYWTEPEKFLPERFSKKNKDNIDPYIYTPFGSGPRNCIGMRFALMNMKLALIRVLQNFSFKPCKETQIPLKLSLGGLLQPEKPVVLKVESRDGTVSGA

Broadly, the EC90 is the point of the concentration-response curve where the effect stands at 90%. As a reminder, the IC50 is the concentration that gives 50% inhibition. One may read the bioavailability as the share of a dose that reaches the circulation, judged against a reference dose that is usually intravenous. The low end stands for little systemic uptake, the high end for much systemic uptake. Take `CC(=O)O.O=S(=O)(c1cccc(CCCCOCCCCCCNC[C@H](O)c2ccc(O)c(CO)c2)c1)C1CCCC1`: the CLH stood at 8 mL/min/g in data set [1] and 5 mL/min/g in data set [8]. Further, the blood plasma ratio in data set [2] turned out to be 0.65. Besides, the 90% effect concentration (EC90) in [3] was determined as 10 µM. Further, the IC50 is > 100 µM in data set [4], 3.8 µM in data set [6] and > 10 µM in [12]. For the same compound, in data set [5], the bioavailability is < 2%. In [7], the Vd came out at 0.1 L/kg. The Drug metabolism entry in data set [9] and in [13] was “Active” throughout. Also, the AUC at 7 h in data set [10] was found to be 15.9 ng·h/mL. For the same compound, the “fold change (FC)” value in [11] came out at 5. The fraction unbound in [14] was 0.03.

These data come from ChEMBL document CHEMBL3124822, “Discovery of a rapidly metabolized, long-acting β(2) adrenergic receptor agonist with a short onset time incorporating a sulfone group suitable for once-daily dosing” (J Med Chem, 2014).
